Measured values taken from ChEMBL document CHEMBL4359830, “Discovery and structure-activity relationship of novel diphenylthiazole derivatives as BTK inhibitor with potent activity against B cell lymphoma cell lines” (Eur J Med Chem, 2019).
Calls of active or inactive are those of the source. No cut-off for these calls is given here.

How the values were obtained:
[1] = tested on: Ramos; assay: Antiproliferative activity against human Ramos cells at 40 uM measured after 72 hrs by CCK-8 assay relative to control; type: functional; settings: Homo sapiens, Ramos, 72 h
In short: (§1)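 Ramos or Raji cells in RPMI-1640 with 10% FBS and 1% penicillin-streptomycin at 37 °C, 5% CO2. Seeded at 2000–3000 cells/well one day before compound addition. Exposure 72 h, then CCK-8 with absorbance at 450 nm. […] Single-point inhibition at 40 µM reported as mean ± standard deviation.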

[2] = tested on: Raji; assay: Antiproliferative activity against human Raji cells measured after 72 hrs by CCK-8 assay; type: functional, cell-based; in short: as §1
[3] = target: Tyrosine-protein kinase BTK (Homo sapiens, UniProt Q06187, C481S); assay: Inhibition of human recombinant full length N-terminal His tagged BTK C481S mutant expressed in baculovirus infected Sf9 cells using poly (Glu,Tyr) 4:1 as substrate measured after 60 mins in presence of ATP by ADP-Glo kinase assay
Sequence of Tyrosine-protein kinase BTK (Homo sapiens, UniProt Q06187, C481S) (Q06187 2-659 C481S limits assumed): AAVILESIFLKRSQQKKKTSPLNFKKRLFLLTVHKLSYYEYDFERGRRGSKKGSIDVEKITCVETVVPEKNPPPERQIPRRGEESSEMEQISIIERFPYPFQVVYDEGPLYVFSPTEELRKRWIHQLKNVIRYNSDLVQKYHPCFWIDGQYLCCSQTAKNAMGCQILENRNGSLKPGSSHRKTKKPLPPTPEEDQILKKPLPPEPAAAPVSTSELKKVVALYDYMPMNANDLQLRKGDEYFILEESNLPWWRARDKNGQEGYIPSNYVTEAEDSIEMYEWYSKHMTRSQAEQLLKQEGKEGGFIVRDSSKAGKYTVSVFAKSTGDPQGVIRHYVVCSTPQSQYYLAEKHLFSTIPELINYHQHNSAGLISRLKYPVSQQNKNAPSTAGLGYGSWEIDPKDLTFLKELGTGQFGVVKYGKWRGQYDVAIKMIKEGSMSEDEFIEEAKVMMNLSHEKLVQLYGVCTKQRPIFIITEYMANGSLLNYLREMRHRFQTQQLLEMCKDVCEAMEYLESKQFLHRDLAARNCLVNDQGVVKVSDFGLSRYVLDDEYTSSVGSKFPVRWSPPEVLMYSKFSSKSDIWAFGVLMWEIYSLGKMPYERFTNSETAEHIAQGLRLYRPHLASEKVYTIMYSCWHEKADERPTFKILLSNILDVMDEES

[4] = tested on: Ramos; assay: Induction of apoptosis in human Ramos cells assessed as late apoptotic cells at 0.1 uM measured after 15 mins by Annexin-V-APC staining-based flow cytometric analysis (reference value: 1.85 %); type: functional
[5] = tested on: Ramos; assay: Induction of apoptosis in human Ramos cells assessed as necrotic cells at 0.1 uM measured after 15 mins by Annexin-V-APC staining-based flow cytometric analysis (reference value: 1.50 %); type: functional
[6] = tested on: Ramos; assay: Induction of apoptosis in human Ramos cells assessed as late apoptotic cells at 1 uM measured after 15 mins by Annexin-V-APC staining-based flow cytometric analysis (reference value: 1.85 %); type: functional
[7] = tested on: Ramos; assay: Induction of apoptosis in human Ramos cells assessed as viable cells at 3 uM measured after 15 mins by Annexin-V-APC staining-based flow cytometric analysis (reference value: 96.5 %); type: functional; settings: 0.25 h, read-out: Activity
[8] = tested on: Ramos; assay: Induction of apoptosis in human Ramos cells assessed as viable cells at 5 uM measured after 15 mins by Annexin-V-APC staining-based flow cytometric analysis (reference value: 96.5 %); type: functional; settings: Homo sapiens, Ramos, 0.25 h; read-out: Activity
[9] = tested on: Raji; assay: Induction of apoptosis in human Raji cells assessed as early apoptotic cells at 0.1 uM measured after 15 mins by Annexin-V-APC staining-based flow cytometric analysis (reference value: 0.021 %); type: functional
[10] = tested on: Raji; assay: Induction of apoptosis in human Raji cells assessed as late apoptotic cells at 0.1 uM measured after 15 mins by Annexin-V-APC staining-based flow cytometric analysis (reference value: 0.57 %); type: functional
[11] = tested on: Raji; assay: Induction of apoptosis in human Raji cells assessed as early apoptotic cells at 1 uM measured after 15 mins by Annexin-V-APC staining-based flow cytometric analysis (reference value: 0.021 %); type: functional
[12] = tested on: Raji; assay: Induction of apoptosis in human Raji cells assessed as late apoptotic cells at 1 uM measured after 15 mins by Annexin-V-APC staining-based flow cytometric analysis (reference value: 0.57 %); type: functional
[13] = tested on: Raji; assay: Induction of apoptosis in human Raji cells assessed as necrotic cells at 1 uM measured after 15 mins by Annexin-V-APC staining-based flow cytometric analysis (reference value: 1.87 %); type: functional
[14] = tested on: Raji; assay: Induction of apoptosis in human Raji cells assessed as viable cells at 3 uM measured after 15 mins by Annexin-V-APC staining-based flow cytometric analysis (reference value: 97.5 %); type: functional; settings: 0.25 h, read-out: Activity
[15] = tested on: Raji; assay: Induction of apoptosis in human Raji cells assessed as early apoptotic cells at 3 uM measured after 15 mins by Annexin-V-APC staining-based flow cytometric analysis (reference value: 0.021 %); type: functional
[16] = tested on: Raji; assay: Induction of apoptosis in human Raji cells assessed as late apoptotic cells at 3 uM measured after 15 mins by Annexin-V-APC staining-based flow cytometric analysis (reference value: 0.57 %); type: functional
[17] = tested on: Raji; assay: Induction of apoptosis in human Raji cells assessed as viable cells at 5 uM measured after 15 mins by Annexin-V-APC staining-based flow cytometric analysis (reference value: 97.5 %); type: functional; settings: Homo sapiens, Raji, 0.25 h; read-out: Activity
[18] = tested on: Raji; assay: Induction of apoptosis in human Raji cells assessed as early apoptotic cells at 5 uM measured after 15 mins by Annexin-V-APC staining-based flow cytometric analysis (reference value: 0.021 %); type: functional
[19] = tested on: Raji; assay: Induction of apoptosis in human Raji cells assessed as necrotic cells at 5 uM measured after 15 mins by Annexin-V-APC staining-based flow cytometric analysis (reference value: 1.87 %); type: functional
[20] = tested on: Ramos; assay: Cell cycle arrest in human Ramos cells assessed as accumulation at G0/G1 phase at 0.1 uM measured after 48 hrs by propidium iodide/RNase staining based flow cytometric analysis (reference value: 37.66 %); type: functional
[21] = tested on: Ramos; assay: Cell cycle arrest in human Ramos cells assessed as accumulation at S phase at 0.1 uM measured after 48 hrs by propidium iodide/RNase staining based flow cytometric analysis (reference value: 56.35 %); type: functional
[22] = tested on: Ramos; assay: Cell cycle arrest in human Ramos cells assessed as accumulation at G0/G1 phase at 1 uM measured after 48 hrs by propidium iodide/RNase staining based flow cytometric analysis (reference value: 37.66 %); type: functional
[23] = tested on: Ramos; assay: Cell cycle arrest in human Ramos cells assessed as accumulation at S phase at 1 uM measured after 48 hrs by propidium iodide/RNase staining based flow cytometric analysis (reference value: 56.35 %); type: functional
[24] = tested on: Ramos; assay: Cell cycle arrest in human Ramos cells assessed as accumulation at G2/M phase at 1 uM measured after 48 hrs by propidium iodide/RNase staining based flow cytometric analysis (reference value: 5.98 %); type: functional
[25] = tested on: Raji; assay: Cell cycle arrest in human Raji cells assessed as accumulation at G2/M phase at 0.1 uM measured after 48 hrs by propidium iodide/RNase staining based flow cytometric analysis (reference value: 18.14 %); type: functional
[26] = tested on: Raji; assay: Cell cycle arrest in human Raji cells assessed as accumulation at S phase at 1 uM measured after 48 hrs by propidium iodide/RNase staining based flow cytometric analysis (reference value: 33.18 %); type: functional
[27] = tested on: Raji; assay: Cell cycle arrest in human Raji cells assessed as accumulation at G2/M phase at 1 uM measured after 48 hrs by propidium iodide/RNase staining based flow cytometric analysis (reference value: 18.14 %); type: functional
[28] = tested on: Raji; assay: Cell cycle arrest in human Raji cells assessed as accumulation at S phase at 5 uM measured after 48 hrs by propidium iodide/RNase staining based flow cytometric analysis (reference value: 33.18 %); type: functional
[29] = target: T1, Tyrosine-protein kinase BTK (Homo sapiens, UniProt Q06187); assay: Inhibition of BTK in anti-IgM-stimulated human Raji cells assessed as decrease in auto-phosphorylation at Y223 residue at 5 uM after 48 hrs by Western blot analysis; type: cell-based
T1 sequence (Q06187 whole entry): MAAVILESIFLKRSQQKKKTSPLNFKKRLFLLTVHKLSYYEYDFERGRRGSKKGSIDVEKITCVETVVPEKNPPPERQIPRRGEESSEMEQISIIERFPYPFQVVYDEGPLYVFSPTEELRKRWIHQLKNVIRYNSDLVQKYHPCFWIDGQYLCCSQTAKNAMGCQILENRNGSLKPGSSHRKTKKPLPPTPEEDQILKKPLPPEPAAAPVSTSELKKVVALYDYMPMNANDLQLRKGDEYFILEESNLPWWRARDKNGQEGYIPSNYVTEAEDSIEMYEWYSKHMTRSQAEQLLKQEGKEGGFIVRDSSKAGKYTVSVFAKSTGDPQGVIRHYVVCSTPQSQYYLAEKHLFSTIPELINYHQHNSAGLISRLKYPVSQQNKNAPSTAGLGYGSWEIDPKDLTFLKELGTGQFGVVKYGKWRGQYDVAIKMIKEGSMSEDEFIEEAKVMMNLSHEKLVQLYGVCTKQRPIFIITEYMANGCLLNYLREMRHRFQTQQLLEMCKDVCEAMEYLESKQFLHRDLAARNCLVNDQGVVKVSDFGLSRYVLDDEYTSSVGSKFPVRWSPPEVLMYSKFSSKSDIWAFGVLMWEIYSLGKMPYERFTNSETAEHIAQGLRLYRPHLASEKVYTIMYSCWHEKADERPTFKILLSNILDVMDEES
In short: (§2)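 Cells were stimulated with anti-IgM and exposed to serial dilutions for 48 h. Lysis was in 2× Laemmli buffer with 2.5% β-mercaptoethanol at 4 °C for 15 min, then boiling for 5 min. Proteins were separated on 10% SDS-PAGE and moved to nitrocellulose. Blots were probed overnight (12–18 h, 4 °C) with phospho-BTK Tyr223, phospho-PLCγ2 Tyr1217 and β-actin antibodies (1:1000), then anti-rabbit HRP, with chemiluminescent detection.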

[30] = target: T1, Tyrosine-protein kinase BTK; assay: Inhibition of BTK in anti-IgM-stimulated human Raji cells assessed as decrease in auto-phosphorylation at Y223 residue after 48 hrs by Western blot analysis; type: cell-based; in short: as §2

`CN1CCN(c2ccc(Nc3nc(-c4cccc(NC(=O)c5ccc(F)c(Cl)c5)c4)sc3C(N)=O)cc2)CC1` showed an inhibition at 40 µM [1] of 97.5%, an IC50 [2] of 6.23 µM and an IC50 [3] of 0.061 µM. The Activity [4] was 1.88%, the Activity [5] was 1.61% and the Activity [6] was 2.23%. It also gave a viability at 3 µM [7] of 87.3%, a viability at 5 µM [8] of 1.55% and an Activity [9] of 0.01%. For the same molecule, the Activity [10] was 0.44%, the Activity [11] was 0% and the Activity [12] was 0.53%. For the same molecule, the Activity [13] was 1.88%, the viability at 3 µM [14] was 95.6% and the Activity [15] was 0%. The Activity [16] was 1.52%, the viability at 5 µM [17] was 0.15% and the Activity [18] was 0.091%. It also gave an Activity [19] of 32%, an Activity [20] of 40.13% and an Activity [21] of 51.54%. It also gave an Activity [22] of 55.48%, an Activity [23] of 33.13% and an Activity [24] of 11.39%. It also gave an Activity [25] of 19.33%, an Activity [26] of 21.47% and an Activity [27] of 24.53%. For the same molecule, the Activity [28] was 1.26%, the inhibition [29] was “Active” and the inhibition [30] was “Dose-dependent effect”.
